Measured values as given in ChEMBL document CHEMBL2424583, “Structure-activity relationship and in vitro and in vivo evaluation of the potent cytotoxic anti-microtubule agent N-(4-methoxyphenyl)-N,2,6-trimethyl-6,7-dihydro-5H-cyclopenta[d]pyrimidin-4-aminium chloride and its analogues as antitumor agents” (J Med Chem, 2013).
Calls of active or inactive are those of the source. The calls are words filed in the database; no cut-off is given here.

Columns and labels:
CAKI-1 = experiment: Cytotoxicity against human CAKI-1 cells assessed as growth inhibition after 48 hrs by SRB assay; assay type: functional; details: CAKI-1, 48 h
MDA-MB-231 [1] = experiment: Antitumor activity against human MDA-MB-231 cells xenografted in athymic nude mouse assessed as tumor growth inhibition at 50 mg/kg, ip bid administered every other day started on day 14 followed by compound readministration every other day started on day 27 measured on day 31 relative to control; assay type: functional; details: route intraperitoneal
Procedure, shortened: (§1)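 Female athymic nude mice were implanted sc with an MDA-MB-231T tumour fragment, and tumours were staged to about 125 mg. Drug was given ip in 10% DMSO in saline/Tween 80, with courses starting day 14 and repeated from day 27. There were 8 animals per treated group and 16 controls. Read-outs were body weight, deaths, median tumour mass as T/C, days to a predetermined size as T-C/C, and net log cell kill.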

MDA-MB-231 [2] = experiment: Antitumor activity against human MDA-MB-231 cells xenografted in athymic nude mouse assessed as tumor growth inhibition at 75 mg/kg, ip qd administered on day 14 for 5 days followed by compound readministration on day 27 measured on day 31 relative to control; assay type: functional; details: route intraperitoneal; procedure, shortened: as §1
MDA-MB-231 [3] = experiment: Antitumor activity against human MDA-MB-231 cells xenografted in athymic nude mouse assessed as delay in tumor growth at 75 mg/kg, ip qd administered every other day started on day 14 for 5 days followed by compound readministration on day 27 measured on day 31 relative to control; assay type: functional; details: route intraperitoneal
Procedure, shortened: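 MDA-MB-231T tumor fragments implanted sc in female athymic nude mice and staged to about 125 mg. Dosing was ip in 10% DMSO in saline/Tween 80, with courses starting day 14 and again day 27. Groups had 8 treated animals and 16 controls. Growth delay (T-C/C) is the median days for treated vs control tumors to reach a predetermined size, normalized to control, as %.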

Mus musculus [4] = experiment: Toxicity in athymic nude mouse xenografted in human MDA-MB-231 cells assessed as mortality at 50 mg/kg, ip qd administered on day 14 for 5 days followed by compound readministration on day 27; assay type: organism-based; design: dose 50 mg/kg, route intraperitoneal; details: in vivo, 120 h; procedure, shortened: as §1
MDA-MB-231 [5] = experiment: Antitumor activity against human MDA-MB-231 cells xenografted in athymic nude mouse assessed as net tumor log cell kill at 75 mg/kg, ip qd administered on day 14 for 5 days followed by compound readministration on day 27; assay type: functional; details: route intraperitoneal; procedure, shortened: as §1
MDA-MB-231 [6] = experiment: Antitumor activity against human MDA-MB-231 cells xenografted in athymic nude mouse assessed as tumor log cell kill at 75 mg/kg, ip qd administered every other day started on day 14 for 5 days followed by compound readministration on day 27; assay type: functional; details: route intraperitoneal; procedure, shortened: as §1
Mus musculus [7] = experiment: Toxicity in athymic nude mouse xenografted in human MDA-MB-231 cells assessed as body weight loss at 50 mg/kg, ip bid administered every other day started on day 14 followed by compound readministration every other day started on day 27 (reference value: 6.7%); assay type: organism-based; design: dose 50 mg/kg, route intraperitoneal; details: in vivo
MDA-MB-435 = experiment: Cytotoxicity against human MDA-MB-435 cells assessed as growth inhibition after 48 hrs by SRB assay; assay type: functional, cell-based; details: MDA-MB-435, 48 h
MDA-MB-231 [8] = experiment: Antitumor activity against human MDA-MB-231 cells xenografted in athymic nude mouse assessed as tumor free state at 50 mg/kg, ip qd administered on day 14 for 5 days followed by compound readministration on day 27 measured on day 41; assay type: functional, organism-based; design: dose 50 mg/kg
Procedure, shortened: (§2)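 Female athymic nude mice carried sc MDA-MB-231T tumor fragments staged to about 125 mg. Compound was given ip as a solution in 10% DMSO in saline/Tween 80, with courses beginning day 14 and repeated from day 27. Groups had 8 animals, with 16 vehicle controls. Animals were scored as tumor-free on day 41.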

MDA-MB-231 [9] = experiment: Antitumor activity against human MDA-MB-231 cells xenografted in athymic nude mouse assessed as delay in tumor growth at 75 mg/kg, ip qd administered on day 14 for 5 days followed by compound readministration on day 27 measured on day 31 relative to control; assay type: functional; details: route intraperitoneal; procedure, shortened: as §1
MDA-MB-231 [10] = experiment: Antitumor activity against human MDA-MB-231 cells xenografted in athymic nude mouse assessed as tumor free state at 50 mg/kg, ip bid administered every other day started on day 14 followed by compound readministration every other day started on day 27 measured on day 41; assay type: functional, organism-based; design: dose 50 mg/kg; procedure, shortened: as §2
MDA-MB-231 [11] = experiment: Antitumor activity against human MDA-MB-231 cells xenografted in athymic nude mouse assessed as tumor growth inhibition at 75 mg/kg, ip qd administered every other day started on day 14 for 5 days followed by compound readministration on day 27 measured on day 31 relative to control; assay type: functional; details: route intraperitoneal; procedure, shortened: as §1
Mus musculus [12] = experiment: Toxicity in athymic nude mouse xenografted in human MDA-MB-231 cells assessed as body weight loss at 50 mg/kg, ip qd administered on day 14 for 5 days followed by compound readministration on day 27 (reference value: 6.7%); assay type: organism-based; design: dose 50 mg/kg, route intraperitoneal; details: in vivo, 120 h
Mus musculus [13] = experiment: Toxicity in athymic nude mouse xenografted in human MDA-MB-231 cells assessed as mortality at 50 mg/kg, ip bid administered every other day started on day 14 followed by compound readministration every other day started on day 27; assay type: organism-based; design: dose 50 mg/kg, route intraperitoneal; details: in vivo; procedure, shortened: as §1
HeLa = experiment: Antiproliferative activity against human HeLa cells after 48 hrs by SRB assay; assay type: functional, cell-based
Procedure, shortened: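 Isogenic pairs: parental SK-OV-3 alongside its Pgp-overexpressing subline MDR-M6-6, and parental HeLa alongside βIII-tubulin-transfected HeLa. Antiproliferative IC50 measured by sulforhodamine B assay, averaged from at least three independent experiments ± SD. Relative resistance is the transduced-line IC50 divided by the parental-line IC50.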

MDA-MB-231 [14] = experiment: Antitumor activity against human MDA-MB-231 cells xenografted in athymic nude mouse assessed as delay in tumor growth at 50 mg/kg, ip qd administered on day 14 for 5 days followed by compound readministration on day 27 measured on day 31 relative to control; assay type: functional; details: route intraperitoneal; procedure, shortened: as §1
[15] = Relative resistance, ratio of IC50 for M6-6 in human SKOV3 cells to IC50 for human SKOV3 cells; design: species or system SK-OV-3
Procedure, shortened: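 SRB antiproliferative assay on isogenic pairs: parental SK-OV-3 vs Pgp-overexpressing SK-OV-3 MDR-M6-6, and parental HeLa vs βIII-tubulin-transfected HeLa. IC50 is the mean ± SD of at least three independent experiments. Relative resistance (Rr) is the IC50 of the transduced line divided by the IC50 of the parental line.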

Row | Structure (SMILES) | GI50 (CAKI-1) | T/C (MDA-MB-231 [1]) | T/C (MDA-MB-231 [2]) | Activity (MDA-MB-231 [3]) | Activity (Mus musculus [4]) | LCK (MDA-MB-231 [5]) | LCK (MDA-MB-231 [6]) | %max (Mus musculus [7]) | IC50 (MDA-MB-435) | Activity (MDA-MB-231 [8]) | Activity (MDA-MB-231 [9]) | Activity (MDA-MB-231 [10]) | T/C (MDA-MB-231 [11]) | %max (Mus musculus [12]) | Activity (Mus musculus [13]) | IC50 (HeLa) | Activity (MDA-MB-231 [14]) | Ratio IC50 [15]
1 | COc1ccc(N(C)c2nc(C)nc3c2CCC3)cc1.Cl | < 10 nM | 25% | 17% | 44% | Non-toxic | -1.1 | -1.5 | 7.8% | 7 nM | Active | 40% | Active | 19% | 7.7% | Non-toxic | 9.3 nM | 27% | 
2 | COc1ccc(N(C)c2nc(C)nc3c2CC(C)C3)cc1.Cl (racemic) |  |  |  |  |  |  |  |  |  |  |  |  |  |  |  |  |  | 1.2
